Laboratory results from ChEMBL document CHEMBL4406880, “Design, synthesis, and bioactivity of dihydropyrimidine derivatives as kinesin spindle protein inhibitors” (Bioorg Med Chem, 2019).

Tests used:
Format in all cases: functional
CCRF-CEM = assay: Growth inhibition of human CCRF-CEM cells assessed as growth percentage at 10 uM incubated for 48 hrs by sulforhodamine B assay relative to control; settings: read-out: Activity
Outline: (§1)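 NCI-60 one-dose screen: cells in RPMI 1640 with 5% FBS and 2 mM L-glutamine, plated at 5,000–40,000 cells/well and preincubated 24 h at 37 °C, 5% CO2. Compound is added from a DMSO stock to a final 10 µM and incubated 48 h. Cells are TCA-fixed and stained with sulforhodamine B, read at 515 nm. Output is % growth versus untreated control, with a time-zero plate.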

UO-31 = assay: Growth inhibition of human UO31 cells assessed as growth percentage at 10 uM incubated for 48 hrs by sulforhodamine B assay relative to control; settings: UO-31, 48 h, read-out: Activity
Outline: (§2)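 NCI-60 single-dose screen. Cells were grown in RPMI 1640 with 5% FBS and 2 mM L-glutamine and plated at 5,000–40,000 cells/well. After an overnight preincubation at 37 °C in 5% CO2, compound was added at a final 10 µM from a DMSO stock, with DMSO/PBS controls. After 48 h, cells were TCA-fixed and stained with 0.4% SRB, and absorbance was read at 515 nm. Growth is given as a percentage of untreated control.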

EKVX = assay: Growth inhibition of human EKVX cells assessed as growth percentage at 10 uM incubated for 48 hrs by sulforhodamine B assay relative to control; settings: read-out: Activity; outline: as §1
Hs-578T = assay: Growth inhibition of human Hs 578T cells assessed as growth percentage at 10 uM incubated for 48 hrs by sulforhodamine B assay relative to control; settings: read-out: Activity
Outline: (§3)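 NCI-60 one-dose screen. Cells in RPMI 1640 with 5% FBS and 2 mM L-glutamine, seeded at 5,000–40,000 cells/well according to doubling time, and preincubated overnight at 37 °C, 5% CO2. A time-zero plate was TCA-fixed at drug addition. Compound from DMSO stock, final 10 µM, 48 h; DMSO vehicle controls. Fixation with TCA, 10% final (16% for suspension cells). SRB stain, Tris solubilization, A515. Result given as % growth versus untreated cells.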

M14 = assay: Growth inhibition of human M14 cells assessed as growth percentage at 10 uM incubated for 48 hrs by sulforhodamine B assay relative to control; settings: M14, 48 h, read-out: Activity; outline: as §3
NCI-H522 = assay: Growth inhibition of human NCI-H522 cells assessed as growth percentage at 10 uM incubated for 48 hrs by sulforhodamine B assay relative to control; settings: NCI-H522, 48 h, read-out: Activity; outline: as §3
SK-OV-3 = assay: Growth inhibition of human SKOV3 cells assessed as growth percentage at 10 uM incubated for 48 hrs by sulforhodamine B assay relative to control; settings: SK-OV-3, 48 h, read-out: Activity; outline: as §2
T47D = assay: Growth inhibition of human T47D cells assessed as growth percentage at 10 uM incubated for 48 hrs by sulforhodamine B assay relative to control; settings: read-out: Activity; outline: as §2
TK-10 = assay: Growth inhibition of human TK10 cells assessed as growth percentage at 10 uM incubated for 48 hrs by sulforhodamine B assay relative to control; settings: TK-10, 48 h, read-out: Activity; outline: as §2
MOLT-4 = assay: Growth inhibition of human MOLT4 cells assessed as growth percentage at 10 uM incubated for 48 hrs by sulforhodamine B assay relative to control; settings: MOLT-4, 48 h, read-out: Activity; outline: as §3
MDA-MB-435 = assay: Growth inhibition of human MDA-MB-435 cells assessed as growth percentage at 10 uM incubated for 48 hrs by sulforhodamine B assay relative to control; settings: MDA-MB-435, 48 h, read-out: Activity; outline: as §3
SR = assay: Growth inhibition of human SR cells assessed as growth percentage at 10 uM incubated for 48 hrs by sulforhodamine B assay relative to control; settings: read-out: Activity; outline: as §2
BT-549 = assay: Growth inhibition of human BT549 cells assessed as growth percentage at 10 uM incubated for 48 hrs by sulforhodamine B assay relative to control; settings: BT-549, 48 h, read-out: Activity; outline: as §1
NCI-H460 = assay: Growth inhibition of human NCI-H460 cells assessed as growth percentage at 10 uM incubated for 48 hrs by sulforhodamine B assay relative to control; settings: NCI-H460, 48 h, read-out: Activity; outline: as §3
HOP-62 = assay: Growth inhibition of human HOP62 cells assessed as growth percentage at 10 uM incubated for 48 hrs by sulforhodamine B assay relative to control; settings: HOP-62, 48 h, read-out: Activity; outline: as §3
MCF7 = assay: Growth inhibition of human MCF7 cells assessed as growth percentage at 10 uM incubated for 48 hrs by sulforhodamine B assay relative to control; settings: MCF7, 48 h, read-out: Activity; outline: as §3
NCI-H322M = assay: Growth inhibition of human NCI-H322M cells assessed as growth percentage at 10 uM incubated for 48 hrs by sulforhodamine B assay relative to control; settings: read-out: Activity; outline: as §3
SNB-75 = assay: Growth inhibition of human SNB75 cells assessed as growth percentage at 10 uM incubated for 48 hrs by sulforhodamine B assay relative to control; settings: SNB-75, 48 h, read-out: Activity; outline: as §2
ACHN = assay: Growth inhibition of human ACHN cells assessed as growth percentage at 10 uM incubated for 48 hrs by sulforhodamine B assay relative to control; settings: read-out: Activity; outline: as §1
RPMI-8226 = assay: Growth inhibition of human RPMI8226 cells assessed as growth percentage at 10 uM incubated for 48 hrs by sulforhodamine B assay relative to control; settings: RPMI-8226, 48 h, read-out: Activity; outline: as §2
MDA-MB-468 = assay: Growth inhibition of human MDA-MB-468 cells assessed as growth percentage at 10 uM incubated for 48 hrs by sulforhodamine B assay relative to control; settings: MDA-MB-468, 48 h, read-out: Activity; outline: as §3
IGROV-1 = assay: Growth inhibition of human IGROV1 cells assessed as growth percentage at 10 uM incubated for 48 hrs by sulforhodamine B assay relative to control; settings: IGROV-1, 48 h, read-out: Activity; outline: as §3
786-0 = assay: Growth inhibition of human 786-0 cells assessed as growth percentage at 10 uM incubated for 48 hrs by sulforhodamine B assay relative to control; settings: 786-0, 48 h, read-out: Activity; outline: as §1
SF-539 = assay: Growth inhibition of human SF539 cells assessed as growth percentage at 10 uM incubated for 48 hrs by sulforhodamine B assay relative to control; settings: SF-539, 48 h, read-out: Activity; outline: as §2
NCI-H226 = assay: Growth inhibition of human NCI-H226 cells assessed as growth percentage at 10 uM incubated for 48 hrs by sulforhodamine B assay relative to control; settings: NCI-H226, 48 h, read-out: Activity; outline: as §3
SNB-19 = assay: Growth inhibition of human SNB19 cells assessed as growth percentage at 10 uM incubated for 48 hrs by sulforhodamine B assay relative to control; settings: SNB-19, 48 h, read-out: Activity; outline: as §2
PC-3 = assay: Growth inhibition of human PC3 cells assessed as growth percentage at 10 uM incubated for 48 hrs by sulforhodamine B assay relative to control; settings: PC-3, 48 h, read-out: Activity; outline: as §2

Row | SMILES | growth at 10 µM (CCRF-CEM) | growth at 10 µM (UO-31) | growth at 10 µM (EKVX) | growth at 10 µM (Hs-578T) | growth at 10 µM (M14) | growth at 10 µM (NCI-H522) | growth at 10 µM (SK-OV-3) | growth at 10 µM (T47D) | growth at 10 µM (TK-10) | growth at 10 µM (MOLT-4) | growth at 10 µM (MDA-MB-435) | growth at 10 µM (SR) | growth at 10 µM (BT-549) | growth at 10 µM (NCI-H460) | growth at 10 µM (HOP-62) | growth at 10 µM (MCF7) | growth at 10 µM (NCI-H322M) | growth at 10 µM (SNB-75) | growth at 10 µM (ACHN) | growth at 10 µM (RPMI-8226) | also measured
1 | O=C1NC2=C(C(=O)c3ccccc32)C(c2ccc3c(c2)OCO3)N1 (racemic) | 103% | 85.4% | 97.4% | 98.8% | 110% | 90.7% | 104% | 95% | 96.1% | 104% | 105% | 110% | 102% | 113% | 96.1% | 96.5% | 111% | 78.5% | 104% | 107% | growth at 10 µM (MDA-MB-468): 114%; growth at 10 µM (IGROV-1): 104%; growth at 10 µM (786-0): 106%; growth at 10 µM (SF-539): 94.7%; growth at 10 µM (NCI-H226): 102%; growth at 10 µM (SNB-19): 97.9%; growth at 10 µM (PC-3): 101%
2 | CC1(C)CC(=O)C2=C(C1)NC(=O)NC2c1ccc2c(c1)OCO2 (racemic) | 111% | 84.6% | 107% | 113% | 102% | 93.9% | 112% | 106% | 106% | 95.9% | 106% | 118% | 109% | 117% | 122% | 98.3% | 105% | 97.5% | 109% | 110% | growth at 10 µM (MDA-MB-468): 118%; growth at 10 µM (IGROV-1): 97.9%; growth at 10 µM (786-0): 105%; growth at 10 µM (SF-539): 106%; growth at 10 µM (NCI-H226): 109%; growth at 10 µM (SNB-19): 108%; growth at 10 µM (PC-3): 99.4%
3 | CC1=C(C(=O)c2ccccc2)C(c2ccc3c(c2)OCO3)NC(=S)N1 (racemic) | 41.2% | 55.7% | 73.5% | 23.4% | 34.6% | 38.3% | 51.6% | 67.9% | 66% | 36.6% | -49.5% | 6.28% | 50.6% | 8.05% | 51.8% | 22% | 67.7% | -1.4% | 45.5% | 44% | growth at 10 µM (MDA-MB-468): 54.3%; growth at 10 µM (IGROV-1): 46.1%; growth at 10 µM (786-0): 58.9%; growth at 10 µM (SF-539): 36.4%; growth at 10 µM (NCI-H226): 66.5%; growth at 10 µM (SNB-19): 63.8%; growth at 10 µM (PC-3): 61.5%
4 | CC(=O)C1=C(C)NC(=S)NC1c1ccc2c(c1)OCO2 (racemic) | 101% | 81% | 106% | 101% | 107% | 92.3% | 102% | 96.2% | 97.6% | 98.8% | 103% | 104% | 108% | 109% | 104% | 103% | 112% | 90.1% | 103% | 105% | growth at 10 µM (MDA-MB-468): 113%; growth at 10 µM (IGROV-1): 104%; growth at 10 µM (786-0): 103%; growth at 10 µM (SF-539): 98.7%; growth at 10 µM (NCI-H226): 102%; growth at 10 µM (SNB-19): 98.9%; growth at 10 µM (PC-3): 98.1%
